Published values of several laboratories.
Each line is one published result; the experiments were not run side by side.
Target: Serine/threonine-protein kinase pim-2 (PIM2, Homo sapiens, UniProt Q9P1W9)

Structure (SMILES) | effect on | technique | tested at | remaining binding
O=C(c1ccc(Nc2nccc(-c3cc4ccccc4s3)n2)cc1)N1CCC(N2CCCC2)CC1 | binding | competition with immobilised ligand | 1 µM | 100%
c1cncc(-c2cccc(Nc3nccc(NC4CCCCC4)n3)c2)c1 | binding | competition with immobilised ligand | 10 µM | 45%
C[C@@H]1CCN(c2nccc(-c3cnn4ncccc34)n2)C1 | binding |  | 1 µM | 78%
COc1ncc2cc3ccccc3nc2c1C#N | cell-free assay | competition with immobilised ligand | 5 µM | 88%
N#Cc1ccccc1CSc1nnc2c(n1)[nH]c1ccccc12 | binding | competition with immobilised ligand | 10 µM | 75%
CN(C(=O)c1ccccc1)c1cc(N(C)c2ccc3c(c2)CCc2ccc(C(=O)NCCN4CCOCC4)cc2C3=O)ccc1F | cell-free assay | competition with immobilised ligand | 1 µM | 72%
FC(F)(F)Oc1cccc(-c2cnc3ccc(-c4ccncc4)nn23)c1 | cell-free assay | competition with immobilised ligand | 5 µM | 45%
O=C(NCCCN1CCOCC1)c1ccc(Nc2ncc(Cl)c(-c3ccc(Cl)s3)n2)cc1 | binding | competition with immobilised ligand | 1 µM | 100%
COCCOc1nc(-c2ccc(Cl)nc2)nc2c1CN(C(=O)c1ncn3ccccc13)CC2 | cell-free assay | competition with immobilised ligand | 0.1 µM | 98%
CN(c1nccc(-c2cnn3ncccc23)n1)C1CC1 | binding |  | 1 µM | 100%
CCCOc1ccc([C@@H]2[C@@H](C(=O)O)[C@H](c3ccc4c(c3)OCO4)CN2CC(=O)Nc2c(CC)cccc2CC)cc1 | cell-free assay | competition with immobilised ligand | 1 µM | 99%
CN(CCCC(F)(F)F)c1nccc(-c2cnn3ncccc23)n1 | binding |  | 1 µM | 100%
O=C(NCC1CCOCC1)c1n[nH]cc1NC(=O)c1c(F)cccc1F | binding | competition with immobilised ligand | 1 µM | 91%
CC(C)(C)c1ccc(-c2nc(CBr)nn2-c2cccc(O)c2)cc1 | cell-free assay | competition with immobilised ligand | 10 µM | 81%
N[C@H]1CCN(c2nccc(-c3cnn4ncccc34)n2)C1 | binding |  | 1 µM | 98%
COc1cnc(Nc2cccc(S(N)(=O)=O)c2)nc1N1CCN(c2ccccc2)CC1 | binding | competition with immobilised ligand | 1 µM | 100%
CN(C)c1ncnc(-c2ccc3nc(Nc4cc(CN5CCN(C(=O)CC(F)(F)F)CC5)ccn4)[nH]c3c2)c1Cl | cell-free assay | competition with immobilised ligand | 1 µM | 100%
COc1ccnn2ncc(-c3ccnc(N(C)C)n3)c12 | binding |  | 1 µM | 100%
O=C(N[C@H]1CCCCC/C=C\C2C[C@@]2(C(=O)O)NC(=O)[C@@H]2C[C@@H](Oc3ccncc3)CN2C1=O)OC1CCCC1 (stereo partly drawn) | binding | competition with immobilised ligand | 1 µM | 100%
c1cnn2ncc(-c3ccnc(N4CCC45COC5)n3)c2c1 | binding |  | 1 µM | 64%
c1ccc(N2CCN(Cc3nc4ccccc4[nH]3)CC2)nc1 | binding | competition with immobilised ligand | 1 µM | 85%
C[C@@H]1CN(c2ccc3ncc(-c4ccc5[nH]nc(C6CC6)c5c4)n3n2)C[C@H](C)O1 | binding | competition with immobilised ligand | 0.5 µM | 3.5%
O=C(Nc1cccnn1)N1CCC(=Cc2cccc(Oc3ccc(C(F)(F)F)cn3)c2)CC1 | cell-free assay | competition with immobilised ligand | 1 µM | 97%
O=C(c1ccc(Nc2ncc(Cl)c(-c3cc4ccccc4s3)n2)cc1)N1CCC(N2CCCC2)CC1 | binding | competition with immobilised ligand | 1 µM | 100%
